Laboratory results published in PubChem BioAssay AID651723 (Broad Institute, 2012).
“And” between values parts separate entries of the source, which are not always exact repeats. Equal entries are not always repeated. In all, about 350,000 compounds went through this assay and about 740 (0.21%) were called active. This is one part of a sample in which actives are shown more often than they occur.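 The calls were made as follows: active = every replicate reaching activation of at least 50%, whatever the mean replicate activation; inconclusive = replicates that disagree or another doubt; inactive = the rest.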

Test: increased acetylated PGC1a in cells – cell-based, U2OS, AlphaScreen, signal-increasing mode, PGC1a modulator project, primary screen (AID 651723)
Settings: U2OS PGC1a acetylation AlphaScreen, overnight; at 15.6 µM; stronger effect = higher value
Method in brief: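 Incubation: overnight compound treatment, 37 °C. System: U2OS cells transduced with flag-tagged PGC1a and GCN5 acetyltransferase. Detection: AlphaScreen lysate read. Compound: single-point compound dosing.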

Compound	activation
CC[C@H]1CN2CCc3cc(OC)c(OC)cc3[C@@H]2C[C@@H]1C[C@H]1NCCc2cc(OC)c(OC)cc21	-83.7% (inactive)
CCOC(=O)C1=CC[C@@H](c2ccccc2)N(S(=O)(=O)c2ccc(C)cc2)[C@H]1c1ccc(CC)cc1	75.7% (active)
COc1cc(NC(=O)c2[nH]cnc2C(N)=O)cc(C(=O)Nc2cccc(C(F)(F)F)c2)c1	-62.8% (inactive)
O=C(/C=C/Sc1ncn[nH]1)c1ccc(Cl)cc1	109% (active)
Cc1cc(C)c(S(=O)(=O)NCC2CCC(C(=O)NCc3ccc4c(c3)OCO4)CC2)c(C)c1 (stereo not given)	-43.2% (inactive)
COc1ccc(S(=O)(=O)N2CCN(C(=O)c3cccs3)CC2)cc1OC	-44% (inactive)
C[C@H](CO)N1C[C@H](C)[C@H](CN(C)Cc2ccc(C(=O)O)cc2)Oc2ncc(-c3ccccc3)cc2C1=O	-41.5% (inactive)
C[C@H](CO)N1C[C@H](C)[C@@H](CN(C)Cc2cccnc2)Oc2cc(C3=CCCC3)ccc2S1(=O)=O	-50.5% (inactive)
CC(C)CCNc1nc(N2CCCC2)c2c(c1C#N)CCN(C)C2	102% (active)
N#Cc1ccc(-c2ccc([C@@H]3[C@H]4CNC[C@@H]3N4Cc3ccc4c(c3)OCO4)cc2)cc1	-48.1% (inactive)
O=C(NCc1ccccc1)C(c1ccccc1)N(C(=O)c1csnn1)c1ccc(F)cc1 (stereo not given)	85.7% (active)
CCOC(=O)c1ccc2[nH]c(C)c(CN3CCN(C)CC3)c(=O)c2c1	-59.3% (inactive)
CC(C)c1cc(C(=O)N/N=C/C(Br)=C/c2ccccc2)n[nH]1	125% (active)
c1ccc2c(-c3nn4nnnc4c4ccccc34)cccc2c1	71% (active)
CCN(CC)C(=O)c1ccc(O)c(OC)c1	-55.9% (inactive)
CC(C)C#Cc1cnc2c(c1)C(=O)N([C@@H](C)CO)C[C@@H](C)[C@@H](CN(C)C(=O)CN1CCOCC1)O2	-58.3% (inactive)
CC(=O)NC1CCN(CC(=O)Nc2nccs2)CC1	-50.3% (inactive)
CC(C)Cc1nn2c(=O)cc(O)nc2s1	-40.3% (inactive)
COc1ccc(C(=O)Nc2nc(-c3ccc(OC)cc3)c(-c3ccc([N+](=O)[O-])cc3)s2)cc1	55.6% (active)
Cc1cc(C(=O)N/N=C\C(Br)=C\c2ccccc2)c(C)o1	85.5% (active)
COCC(=O)Nc1ccc2c(c1)OC[C@@H](C)N(CCc1ccccc1)C[C@H](C)[C@@H](OC)CN(C)C2=O	-52.2% (inactive)
Cc1cc(C)cc(N(CC(=O)Nc2c(C)n(C)n(-c3ccccc3)c2=O)S(C)(=O)=O)c1	-49.5% (inactive)
Cn1c2c(c(=O)n(C)c1=O)C(c1cccc(F)c1)C(C#N)=C(N)O2 (stereo not given)	-80.9% (inactive)
N#Cc1c(N)nc2c3c(sc(=N)c2c1N)NC(=O)CC3c1ccccc1Cl (stereo not given)	67.8% (active)
Cc1noc(C)c1S(=O)(=O)Nc1ccc2c(c1)C(=O)N([C@@H](C)CO)C[C@@H](C)[C@@H](CN(C)S(=O)(=O)c1ccccc1)O2	-50.3% (inactive)

Compound	activation
Cc1nc(SCC(=O)NC2CCCC2)[nH]c(=O)c1C	-42.3% (inactive)
O=C(Nc1ccc2c(c1)OCO2)N[C@H]1CC[C@H](CCNC(=O)C2CCC2)O[C@@H]1CO	-46.2% (inactive)
N=C1C(c2nc3ccccc3s2)=C(O)CN1NC(=O)c1ccc([N+](=O)[O-])cc1	-100% (inactive)
O=C(NC1=CC(=O)c2ccccc2C1=O)c1ccccc1	-80.8% (inactive)
Clc1ccc(-c2nnc(-c3ccccc3)nc2N2CCSCC2)cc1	80.9% (active)
COCC(=O)Nc1ccc2c(c1)OC[C@H](C)N(C(=O)c1ccccc1F)C[C@H](C)[C@H](OC)CN(C)C2=O	-42.9% (inactive)
O=S(=O)(c1ccc(Br)cc1)n1ccc2ccccc21	-40.2% (inactive)
CCOC(=O)c1c(NC(=O)CSc2cn(CC)c3ccccc23)sc2c1CCC2	67.2% (active)
Cc1nc2ccccc2c(=O)n1NC(=O)c1ccc(Cl)c([N+](=O)[O-])c1	-44.8% (inactive)
N#Cc1cccc(NC(=O)COC(=O)c2ccccc2C(=O)c2ccc(Cl)c([N+](=O)[O-])c2)c1	-46.9% (inactive)
CCn1c(/C=C/c2ccc([N+](=O)[O-])o2)nc2ccccc2c1=O	149% (active)
C=CCn1c(=NC(=O)c2ccc(S(=O)(=O)N3CCCC3)cc2)sc2cc(NC(C)=O)ccc21	-51.1% (inactive)
COc1ccc(NC(=O)C2(C)Cc3c(-c4cccc(NC(C)=O)c4)ccnc3O2)cc1 (stereo not given)	71.2% (active)
NC(=NC(=O)c1ccccc1)N1CCOCC1	-84.1% (inactive)
Cc1cc(C(=O)NNS(=O)(=O)c2ccccc2C(F)(F)F)nn1C(C)(C)C	259% (active)
COc1ccc(CC(NC(C)=O)C(=O)N2CCN(C(=O)Nc3cccc(Cl)c3)CC2)cc1OC (stereo not given)	-50.7% (inactive)
CCc1ccc(NC(=O)CSc2nnc(-c3cnccn3)n2Cc2ccco2)cc1	-45.6% (inactive)
N#Cc1ccc(C(c2ccc(C#N)cc2)n2cncn2)cc1	-48.6% (inactive)
O=C(Nc1cccc(Cl)c1)c1cncn1-c1ccc(F)cc1	-44.8% (inactive)
Cc1cccc(CS(=O)(=O)c2ncc(Cl)c(C(=O)Nc3ccc(F)cc3)n2)c1	138% (active)
COc1ccc(C(=O)NN(C)c2nc(-c3ccccc3)cc(C)c2S(C)(=O)=O)cc1	87.7% (active)
COc1ccc(-c2cc(=O)c3c(O)cc(O[C@@H]4O[C@H](CO[C@@H]5O[C@@H](C)[C@H](O)[C@@H](O)[C@H]5O)[C@@H](O)[C@H](O)[C@H]4O)cc3o2)cc1O	-49.5% (inactive)
Cc1cc(C)nc(S/C=C/C(=O)c2ccccc2)n1	63.2% (active)
CC/C(=N\NC(=O)c1ccccc1Cl)c1ccc(Br)s1	-82.8% (inactive)
CCOC(=O)CSc1nccc(N(C)C)c1C#N	-9.86% (inactive)

Compound	activation
CCc1ccc(N2CC(O)=C(c3nc4ccccc4c(=O)[nH]3)C2=N)cc1	165% (active)
CCOc1ccccc1CN1CCN(C2CCC2)CC1CCO (stereo not given)	-74.8% (inactive)
CCOCCc1nn2c(=O)cc(CSCC(=O)Nc3cccc(C)c3C)nc2s1	-38.7% (inactive)
COc1ccc(C(=O)/C=C/c2cccnc2)c(OC)c1	70.7% (active)
CN(C)c1ccc(-n2cccc2/C=N/n2cnnc2)cc1	-55.5% (inactive)
CCCCC(=O)Nc1ccc(C(=O)NCCCn2ccnc2)cc1	71.6% (active)
CC(C)NC(=O)Nc1ccc2c(c1)C(=O)N([C@@H](C)CO)C[C@@H](C)[C@H](CN(C)S(=O)(=O)c1ccccc1)OCCCC[C@@H](C)O2	-124% (inactive)
O=[N+]([O-])c1ccc(C=Nc2ccc(Cl)cc2Cl)s1	68.4% (active)
NC(=O)N/N=C\c1cccs1	-76.7% (inactive)
N#Cc1ccc(-c2ccc(C3[C@@H]4CN(S(=O)(=O)c5ccc(F)cc5)C[C@H]3N4)cc2)cc1 (stereo not given in full)	-58.1% (inactive)
NC(=O)Cc1ccc2c(c1)[nH]c1ccccc12	116% (active)
O=C(Cc1ccccc1)N1N=C(c2ccncc2)CC1(O)C(F)(F)F (stereo not given)	-50% (inactive)
Cc1ccc(S(=O)(=O)Nc2ccc3c(c2)C(=O)N([C@H](C)CO)C[C@H](C)[C@H](CN(C)C(=O)NC(C)C)OCCCC[C@@H](C)O3)cc1	-41.5% (inactive)
O=S(=O)(O)c1nc2ccccc2n1Cc1ccc(Cl)cc1	-47.2% (inactive)
CCOC(=O)c1c(-c2ccc(C)cc2C)csc1NC(=O)CSc1nnnn1C	-46.2% (inactive)
O=C(CSc1nnc(Cn2cnc3ccccc32)o1)c1ccccc1	59.8% (active)
CCc1ccc(NC(=O)Nc2ccncc2)cc1	-48.9% (inactive)
COc1ccc(-c2ccc(CCC(=O)O)n2NC(=O)c2ccc(C(C)(C)C)cc2)cc1	-43.5% (inactive)
Cc1csc(NC(=O)NC2(C(F)(F)F)Oc3ccccc3O2)n1	74.6% (active)
Cc1noc(C)c1S(=O)(=O)N(C)C[C@H]1Oc2ccc(NS(=O)(=O)c3cccs3)cc2C(=O)N([C@H](C)CO)C[C@H]1C	-48% (inactive)
C[C@H]1CN([C@@H](C)CO)C(=O)c2cc(C#Cc3ccc(F)cc3)cnc2O[C@@H]1CN(C)C(=O)Nc1ccc(F)cc1	-44% (inactive)
CN1CCc2c(sc3c2c(NCc2ccco2)nc2nnnn23)C1	-44.7% (inactive)
O=[N+]([O-])c1c(NCCO)cc(Sc2nc3ccccc3s2)c2nonc12	-45% (inactive)
CC(C)(C)c1cc(C(=O)N/N=C/c2ccc([N+](=O)[O-])s2)n[nH]1	80.1% (active)
COc1ccc(N(Cc2cc3cc(OC)ccc3[nH]c2=O)S(C)(=O)=O)cc1	69.9% (active)

Compound	activation
S=C1NC(c2ccccc2)=NCN1c1ccc(Br)cc1	-80.9% (inactive)
COc1ccc(C#Cc2ccc([C@H]3[C@@H](CO)N4CCCCN(C(=O)Nc5ccccc5)C[C@H]34)cc2)cc1	77.7% (active)
Cc1ccc(-c2c[n+](CC(=O)Nc3ccccc3)c3n2CCC3)cc1	-43.3% (inactive)
COc1cccc(CNC(=O)CCC2CCCN(Cc3ccc(OC(F)F)cc3)C2)c1 (stereo not given)	-52.5% (inactive)
Cc1cccc(C2C3=C(CCCC3=O)N=C3c4ccccc4C(=O)C32)c1 (stereo not given)	80% (active)
CC1(C)CCSC(/C=C/c2ccccc2)=N1	183% (active)
COCCNC(=O)CSc1nc2c(n1-c1ccccc1)CCCC2	-43.7% (inactive)
Cc1oc2c(c1C(=O)N1CCOCC1)C(=O)c1ccccc1C2=O	-42.9% (inactive)
COc1ccc(C2CC(c3cccs3)=NN2c2nc(C)c(C(C)=O)s2)cc1OC (stereo not given)	83.1% (active)
COc1ccc(NC(=O)/C(Cl)=C(/Cl)S(=O)Cc2ccc(C)cc2)cn1 (stereo not given)	-69.3% (inactive)
Cc1[nH]c(=O)c(C(=O)/C=C/c2ccccc2)c2c1CCCC2	-53.2% (inactive)
CCc1cc2c(N3CCN(c4nnc(CC)s4)CC3)ncnc2s1	53.5% (active)
O=C1CN(S(=O)(=O)Cc2ccccc2)C[C@@H]2[C@@H](c3ccc(C#Cc4cccc(F)c4)cc3)[C@@H](CO)N12	60.3% (active)
Cc1cc(C)n(-c2nc(O)cc(=O)[nH]2)n1	-36.3% (inactive)
Cc1cc(C)c2c(-n3cccc3)c(C(=O)NNS(=O)(=O)c3ccc(F)cc3)sc2n1	132% (active)
C[C@@H]1CCCCO[C@@H](CN(C)CC2CC2)[C@@H](C)CN([C@H](C)CO)C(=O)c2cc(NC(=O)C3CCCCC3)ccc2O1	-52.5% (inactive)
CN1/C(=C\C(=O)c2oc3ccccc3c2N)C(C)(C)c2ccccc21	-86.9% (inactive)
Cc1cccc(NC(=O)c2ccc([N+](=O)[O-])o2)c1	149% (active)
Cc1nc(Nc2ccc3c(c2)OCCO3)c2nnn(Cc3ccccc3Cl)c2n1	-56.2% (inactive)
COc1ccc(Oc2c(Cl)cnn(-c3ccccc3)c2=O)cc1	112% (active)
O=S(=O)(NCc1ccccc1Br)c1ccccc1Br	55.2% (active)
CN1OC[C@@H]2CN(S(=O)(=O)c3cccc4ccccc34)[C@H](c3ccc(N4CCCCC4)cc3)C[C@@H]21	-47.9% (inactive)
C[C@@H]1CCCCO[C@@H](CN(C)CC2CC2)[C@H](C)CN([C@H](C)CO)C(=O)c2cc(NS(=O)(=O)c3ccccc3)ccc2O1	-56.4% (inactive)
CC(C)C(OC(=O)c1cccs1)C(=O)NC1CCCCC1 (stereo not given)	90.6% (active)
Cc1cccc(-c2ccc(C3[C@@H]4CN(C(=O)Nc5ccc(C(F)(F)F)cc5)C[C@H]3N4)cc2)c1 (stereo not given in full)	-92.4% (inactive) and -92.8% (inactive)
